PERK inhibitor: inhibitors of human PERK kinase; CHO PERK-DD fusion, SEAP luminescence translation reporter; Q9NZJ5; 220,000 tested, 0.17% active; inhibition, % at 5.6 µM;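 active = inhibition above the mean inhibition of all tested compounds plus 3 SD, set separately per screening campaign, cut at about 2.9% in these data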;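 note: PERK kinase domain activated by AP20187 dimerizer at 100 nM; 0% = DMSO with dimerizer and 100% = rapamycin at 8.4 µM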
APP 5'UTR act: APP 5'UTR luciferase reporter activation; SH-SY5Y APP 5'UTR luciferase reporter, luminescence; zero percent = DMSO vehicle wells; activation, % at 2 µM; 190,000 tested, 1% active; AID 1276;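 active = activation above a set limit, based on mean plus 3 SD of controls, cut at about 140% in these data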
AHR act: activators of human aryl hydrocarbon receptor; AHR-responsive luciferase reporter cells, luminescence; AID 2796; 320,000 tested, 2.5% active; P35869; activation, % at 5 µM; in the data active = activation above about 47%;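 note: 0% = vehicle wells and 100% = reference agonist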
Target sequence (P35869 whole entry, looked up): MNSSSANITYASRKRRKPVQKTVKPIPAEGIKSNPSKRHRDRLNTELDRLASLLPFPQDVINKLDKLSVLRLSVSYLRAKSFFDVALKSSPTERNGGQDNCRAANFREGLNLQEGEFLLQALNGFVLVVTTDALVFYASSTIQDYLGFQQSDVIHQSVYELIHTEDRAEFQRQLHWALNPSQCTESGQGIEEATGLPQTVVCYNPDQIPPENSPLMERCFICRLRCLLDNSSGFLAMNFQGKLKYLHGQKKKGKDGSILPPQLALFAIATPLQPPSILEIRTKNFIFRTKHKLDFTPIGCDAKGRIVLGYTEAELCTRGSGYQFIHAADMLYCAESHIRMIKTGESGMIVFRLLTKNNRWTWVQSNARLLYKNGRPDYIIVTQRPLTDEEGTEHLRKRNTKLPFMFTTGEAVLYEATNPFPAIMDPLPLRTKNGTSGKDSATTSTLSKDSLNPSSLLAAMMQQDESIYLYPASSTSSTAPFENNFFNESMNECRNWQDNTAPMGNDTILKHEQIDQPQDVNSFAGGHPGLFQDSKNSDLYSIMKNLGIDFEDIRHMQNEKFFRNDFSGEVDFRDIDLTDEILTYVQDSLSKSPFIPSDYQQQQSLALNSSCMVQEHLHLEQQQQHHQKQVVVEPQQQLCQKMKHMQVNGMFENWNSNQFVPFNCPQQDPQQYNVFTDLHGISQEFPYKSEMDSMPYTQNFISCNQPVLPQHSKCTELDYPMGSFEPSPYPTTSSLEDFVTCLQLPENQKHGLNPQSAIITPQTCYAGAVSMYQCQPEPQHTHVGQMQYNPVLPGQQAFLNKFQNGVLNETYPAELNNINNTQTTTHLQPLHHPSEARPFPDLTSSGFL
STAT1 activator: STAT1 signaling activation. NIH 3T3 STAT1-luciferase reporter, IFN-gamma, luminescence; 100% = IFN-gamma alone, no compound. activation (% of control), % at 5.5 µM. 200,000 tested, 2.6% active. AID 932;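 active = activation above the screen-wide mean activation plus 3 SD, cut at about 130% in these data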;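 note: raw ratio to IFN-gamma control signal so 100% means no change and 0% no light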
NF-kB neuron act: compounds increasing NF-kB expression in human neuronal cells | AID 1239 | fold change at 12.5 µM | NF-kB reporter expression; hits give high values | 190,000 tested, 1.6% active; in the data active = fold change above about 3.3
MDM2 E3 inh: Mdm2 E3 ligase (human) inhibition. Q00987. cell-based MDM2 ubiquitination luciferase reporter, 2 h; 0 = plate control, 100 = twice control, blank-subtracted. signal enhancement, % at 5 µM. 210,000 tested, 0.11% active;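 active = signal enhancement of 30% or more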;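 note: luminescence tracks abundance of the self-degrading MDM2-luciferase fusion protein; higher signal means inhibition of MDM2 E3 ligase activity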
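Material: Stable MDM2–luciferase fusion reporter cells | Amount: 2000 cells seeded into each well | Dosing: One concentration, 5 µM, with 0.2% DMSO | Incubation: 4 h cell settling then 2 h compound exposure, 37 °C | Measured by: Luciferase luminescence | Read-out basis: % enhancement relative to plate controls after blank subtraction | Benchmarks: Control and blank well means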
The depositor's hits bear a star; / = no result given. An excerpt weighted towards active compounds, which were near 4.5% of everything screened.

SMILES | PERK inhibitor | APP 5'UTR act | AHR act | STAT1 activator | NF-kB neuron act | MDM2 E3 inh
COc1cc(C(=O)NCC(c2cccs2)N2CCc3ccccc32)cc(OC)c1OC (stereo unspecified) | / | / | 48* | / | / | /
CCc1ccc(-c2cc(C(=O)NN3CCOCC3)c3ccccc3n2)cc1 | -2 | 12 | 4 | 107 | 0.78 | -8
CCOC(=O)C1(CC2CCCCO2)CCN(S(=O)(=O)c2cc(C)cs2)CC1 (stereo unspecified) | -1 | -9 | 2 | 92 | 1 | 4
C=CC[C@H](CC(=O)N(CCO)Cc1ccccc1)C(=O)NC[C@H](OC(=O)[C@@H](CC=C)Cc1ccc(F)cc1)c1ccccc1 | / | / | 1 | / | / | /
CCN(CC)P(=O)(Nc1ccc(C)cc1Br)c1ccc(N(C)C)cc1NC(=O)c1ccco1 (stereo unspecified) | 0 | 8 | 49* | 103 | 0.65 | 11
CCCCc1nc2ccccc2c(NC(=O)CN2CCCC2)c1CCC | -1 | -8 | 2 | 95 | 1.1 | -3
Cc1cc(C)c(C)c(S(=O)(=O)NC(C)C(=O)O)c1C (stereo unspecified) | 2 | / | 5 | / | / | -6
Cc1c(/C(O)=C2/C(=O)C(=O)N(Cc3cccnc3)C2c2ccccn2)cnn1-c1ccccc1 (stereo unspecified) | 0 | 17 | 0 | 49 | 1 | -57
O=C(N/N=C/c1c[nH]c2ccccc12)c1cccc([N+](=O)[O-])c1 | 0 | 8 | 70* | 90 | 1.1 | -21
COc1cccc(-c2nnc3n2N=C(c2cc(OC)ccc2OC)CS3)c1 | -1 | 9 | 59* | 103 | 1.1 | -7
CC(C)Sc1n[nH]c2nc3c(c(=O)n12)C1(CCCC1)Cc1ccccc1-3 | 1 | 15 | / | 105 | 1.6 | -20
COC(=O)c1cccc(NC(=O)CCNC(=O)c2ccc([N+](=O)[O-])cc2)c1 | 0 | 12 | 0 | 95 | 1.2 | -3
COc1ccc(-c2csc(Nc3cccnc3)n2)cc1 | -1 | 44 | 54* | 134* | 2.4 | 0
O=c1[nH]n(Cc2ccccc2)c(=O)c2ccccc12 | 1 | 3 | 13 | 109 | 4.9* | -14
Nc1nc(CSC(=S)N2CCOCC2)nc(Nc2ccccc2)n1 | 0 | 42 | 19 | 131* | 1.7 | -1
CCn1cnc2cc(NC(=O)c3cccs3)ccc21 | 1 | 76 | 18 | 135* | 2.5 | -7
CC(CN1CCOCC1)OC(=O)c1ccc2c(c1)OCCO2 (stereo unspecified) | 2 | 33 | 0 | 138* | 2 | -12
O=c1c2cc(-c3ccccc3)sc2nc2n1CCC2 | 0 | 187* | -1 | 139* | 4.2* | -22
Cn1c(SCc2nc3ccccc3c(=O)[nH]2)nc2ccccc21 | 1 | 5 | 61* | 106 | 1.3 | -2
Cc1cccc(-n2cc(-c3ccc([N+](=O)[O-])cc3)[nH]c2=S)c1 | 1 | -4 | 25 | 112 | 1.2 | -10
O=C(CCSc1ccccc1)N1CCOCC1 | 0 | 86 | 16 | 119 | 1.8 | -11
COc1ccccc1C(=O)N/C(N)=N/c1nc2ccccc2o1 | 1 | 0 | 69* | 112 | 1.4 | -15
COc1ccc(CCNC(=O)CSc2nc(C)nc3c2c(=O)n(C)c(=O)n3C)cc1OC | / | / | 0 | / | / | /
COc1ccc(CNS(=O)(=O)c2ccc3c(c2)CCN3C(=O)C2CCC2)cc1 | / | / | -2 | / | / | /
CCOC(=O)N1CCN(C(=O)c2cccn3c(=O)c4cc(Br)ccc4nc23)CC1 | 1 | -11 | 58* | 102 | 1.1 | -10
SMILES | PERK inhibitor | APP 5'UTR act | AHR act | STAT1 activator | NF-kB neuron act | MDM2 E3 inh
COc1ccc(NC(=S)/N=C(\N)Nc2nc(C)c3ccc(C)cc3n2)cc1 | 1 | 0 | 55* | 113 | / | /
CC(c1ccon1)N(C)Cc1cn[nH]c1-c1ccc(F)cc1F (stereo unspecified) | 0 | / | 3 | / | / | -16
CN(Cc1ccon1)Cc1cn[nH]c1-c1ccc(-c2ccccc2)cc1 | 0 | -7 | 52* | 110 | 1.1 | -8
CCCc1ccc(OCC(=O)NNC(=O)c2cccnc2)cc1 | 1 | 14 | -1 | 105 | 1.4 | -7
Cc1ccccc1-c1nc(CS(=O)CC(=O)NC(C)CCc2ccccc2)c(C)o1 (stereo unspecified) | / | / | 1 | / | / | /
CC(NC(=O)Cn1cc([N+](=O)[O-])cn1)c1ccc(C(C)(C)C)cc1 (stereo unspecified) | / | / | 0 | / | / | /
CCOC(=O)c1nnn(-c2nonc2N)c1CN(CC)c1ccccc1 | 0 | -5 | -4 | 95 | 1.1 | -20
Nc1nc(CSC(=S)N2CCCCC2)nc(Nc2ccccc2)n1 | 2 | 53 | 23 | 136* | 1.9 | -3
O/N=C/c1ccc2cccc(O)c2n1 | 3.7* | / | 0 | / | / | 2
Cc1ccc(/C(N)=N/OC(=O)CSc2ccccc2)cc1 | 0 | 180* | 1 | 130* | 3.1 | -22
S=C(NCc1ccncc1)Nc1ccc(Cl)cc1Cl | 2 | 5 | 13 | 90 | 0.91 | -4
C#CCOCCOCCOCCNc1nc(N2CCOCC2)nc(N2CCN(C(=O)Cn3cc(CC(C)O)nn3)CC2)n1 (stereo unspecified) | 1 | 12 | -3 | 107 | 1.1 | /
CCOc1ccccc1NC(=O)c1ccccc1-c1nc(-c2ccccc2OC)no1 | 0 | 11 | 64* | 97 | 0.55 | -10
Cn1c(-c2ccccc2)cnc1SCc1nc2ccccc2c(=O)[nH]1 | 0 | 142* | 6 | 134* | 1.8 | -9
O=C1C=C(Nc2ccccc2)c2ccccc2C1=O | 2 | -2 | / | 100 | 0.45 | -2
O=C(N/N=C/c1ccco1)c1ccncc1 | 2 | / | 6 | 98 | 0.98 | -15
Cc1nc(NC(=O)c2ccc(F)cc2)nc2cc3c(cc12)OCO3 | -1 | 9 | 65* | 110 | 0.77 | 10
COc1ccc(C)c2sc(=NC(=O)c3ccccc3)n(C)c12 | 1 | 32 | 34 | 120 | 3.6* | -14
CC1(C)Nc2ccccc2C(=O)N1c1ccc(Br)cc1 | / | / | 59* | / | / | /
Cc1[nH]c2ccccc2c1/C=N/NC(=O)c1cc(-c2ccncc2)nc2ccccc12 | / | / | 57* | / | / | /
COCCCn1c(=S)[nH]c2c(sc3ccccc32)c1=O | 0 | -6 | 1 | 103 | 1.7 | -6
CN(CC(=O)Nc1ccc(F)c(F)c1F)C(=O)c1n[nH]c(=O)c2ccccc12 | / | / | 0 | / | / | /
Cc1cccnc1NC(=O)C(C)N1C(=O)c2ccccc2C1=O (stereo unspecified) | 0 | / | 66* | / | / | -18

Bioassay records: PubChem BioAssay, several laboratories
